ChEMBL document CHEMBL2417378, “Ligand-protein interactions of selective casein kinase 1δ inhibitors” (J Med Chem, 2013)

Tests used:
[1] = biological target: Rho-associated protein kinase 2 (Homo sapiens) (UniProt O75116); experiment: Inhibition of ROCK2 (unknown origin) at 1 uM
JNK2/JNK3 (Homo sapiens) = JNK2/JNK3 (Homo sapiens) (UniProt P53779+P45984); experiment: Inhibition of JNK 2/3 (unknown origin) at 1 uM; format: protein assay
[2] = biological target: Mitogen-activated protein kinase 14 (Homo sapiens) (UniProt Q16539); experiment: Inhibition of MAPK14 (unknown origin) at 1 uM
[3] = biological target: Tyrosine-protein kinase Lyn (Homo sapiens) (UniProt P07948); experiment: Inhibition of LYN (unknown origin) at 1 uM
[4] = biological target: Epidermal growth factor receptor (Homo sapiens) (UniProt P00533); experiment: Inhibition of EGFR (unknown origin) at 1 uM
Chain of Epidermal growth factor receptor (Homo sapiens) (P00533 whole entry): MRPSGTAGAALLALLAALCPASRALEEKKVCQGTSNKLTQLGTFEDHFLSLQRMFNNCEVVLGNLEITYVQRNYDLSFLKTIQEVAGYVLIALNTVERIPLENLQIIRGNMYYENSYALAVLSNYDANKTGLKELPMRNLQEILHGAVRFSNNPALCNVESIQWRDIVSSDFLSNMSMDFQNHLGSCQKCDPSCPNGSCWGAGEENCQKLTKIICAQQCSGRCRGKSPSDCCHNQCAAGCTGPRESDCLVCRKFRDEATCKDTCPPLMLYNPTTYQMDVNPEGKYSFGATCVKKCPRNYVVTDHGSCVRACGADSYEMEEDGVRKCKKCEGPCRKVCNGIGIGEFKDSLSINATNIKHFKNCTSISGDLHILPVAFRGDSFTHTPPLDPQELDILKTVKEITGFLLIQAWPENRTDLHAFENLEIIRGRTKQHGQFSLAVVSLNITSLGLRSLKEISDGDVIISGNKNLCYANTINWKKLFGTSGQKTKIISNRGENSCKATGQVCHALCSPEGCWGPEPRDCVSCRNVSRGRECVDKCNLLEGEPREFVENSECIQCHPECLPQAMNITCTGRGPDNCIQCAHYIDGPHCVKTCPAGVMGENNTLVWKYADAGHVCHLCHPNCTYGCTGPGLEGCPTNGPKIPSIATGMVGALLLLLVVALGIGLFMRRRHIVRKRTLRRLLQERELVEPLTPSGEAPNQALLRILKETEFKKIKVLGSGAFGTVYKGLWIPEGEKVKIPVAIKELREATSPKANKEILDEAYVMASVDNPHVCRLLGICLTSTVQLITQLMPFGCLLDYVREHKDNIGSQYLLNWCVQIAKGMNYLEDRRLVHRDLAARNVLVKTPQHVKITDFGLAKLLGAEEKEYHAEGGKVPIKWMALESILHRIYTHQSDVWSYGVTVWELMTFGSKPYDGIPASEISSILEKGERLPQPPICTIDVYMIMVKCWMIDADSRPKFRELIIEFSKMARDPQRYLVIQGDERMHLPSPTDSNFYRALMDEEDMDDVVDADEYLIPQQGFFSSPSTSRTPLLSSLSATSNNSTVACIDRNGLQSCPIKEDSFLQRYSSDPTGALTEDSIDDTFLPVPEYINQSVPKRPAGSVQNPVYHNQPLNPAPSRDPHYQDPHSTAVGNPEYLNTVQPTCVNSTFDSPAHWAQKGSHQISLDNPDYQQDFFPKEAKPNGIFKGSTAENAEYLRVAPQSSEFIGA

[5] = biological target: Tyrosine-protein kinase ABL1 (Homo sapiens) (UniProt P00519); experiment: Inhibition of ABL (unknown origin) at 1 uM
[6] = biological target: Mitogen-activated protein kinase kinase kinase kinase 4 (Homo sapiens) (UniProt O95819); experiment: Inhibition of MAP4K4 (unknown origin) at 1 uM
Chain of Mitogen-activated protein kinase kinase kinase kinase 4 (Homo sapiens) (O95819 2-1239 limits assumed): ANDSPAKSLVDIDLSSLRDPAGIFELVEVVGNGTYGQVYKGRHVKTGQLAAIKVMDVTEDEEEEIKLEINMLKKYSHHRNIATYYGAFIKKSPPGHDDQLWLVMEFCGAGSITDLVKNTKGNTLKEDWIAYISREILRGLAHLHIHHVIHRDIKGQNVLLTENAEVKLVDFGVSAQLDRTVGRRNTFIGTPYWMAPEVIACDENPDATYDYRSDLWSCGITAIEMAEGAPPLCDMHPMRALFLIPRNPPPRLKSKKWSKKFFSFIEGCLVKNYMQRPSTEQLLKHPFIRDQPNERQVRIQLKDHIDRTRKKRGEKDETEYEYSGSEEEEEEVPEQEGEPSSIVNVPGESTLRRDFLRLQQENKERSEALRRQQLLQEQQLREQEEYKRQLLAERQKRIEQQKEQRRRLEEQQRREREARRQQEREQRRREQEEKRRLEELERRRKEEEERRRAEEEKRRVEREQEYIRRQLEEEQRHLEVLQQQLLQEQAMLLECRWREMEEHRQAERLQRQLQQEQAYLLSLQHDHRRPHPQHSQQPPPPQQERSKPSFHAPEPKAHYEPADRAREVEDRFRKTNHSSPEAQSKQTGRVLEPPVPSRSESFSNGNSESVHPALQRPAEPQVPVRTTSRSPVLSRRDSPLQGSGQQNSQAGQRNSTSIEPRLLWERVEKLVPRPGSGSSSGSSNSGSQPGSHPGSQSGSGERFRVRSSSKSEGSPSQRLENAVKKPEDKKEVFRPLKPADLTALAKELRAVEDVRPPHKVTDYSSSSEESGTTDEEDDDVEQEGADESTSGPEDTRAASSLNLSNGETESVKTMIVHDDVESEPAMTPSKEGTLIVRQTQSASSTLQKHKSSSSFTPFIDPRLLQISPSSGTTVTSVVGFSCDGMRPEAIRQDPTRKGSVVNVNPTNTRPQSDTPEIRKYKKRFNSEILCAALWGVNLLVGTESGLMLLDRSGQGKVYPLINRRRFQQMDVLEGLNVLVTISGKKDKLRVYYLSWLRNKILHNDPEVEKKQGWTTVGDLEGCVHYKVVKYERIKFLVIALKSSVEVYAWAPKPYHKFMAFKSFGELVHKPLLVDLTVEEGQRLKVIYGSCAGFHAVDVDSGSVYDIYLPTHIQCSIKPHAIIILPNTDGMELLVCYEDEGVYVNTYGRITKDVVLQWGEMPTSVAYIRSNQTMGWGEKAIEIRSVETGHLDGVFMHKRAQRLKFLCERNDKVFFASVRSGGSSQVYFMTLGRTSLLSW

MAP kinase p38 [7] = biological target: T1, MAP kinase p38 (Homo sapiens, UniProt O15264+Q15759+Q16539+P53778); experiment: Inhibition of p38 (unknown origin) at 1 uM; format: protein assay
MAP kinase p38 [8] = biological target: T1, MAP kinase p38; experiment: Inhibition of p38 (unknown origin); format: protein assay
Method in brief: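 p38 IC50 determined by outside SelectScreen profiling service, ATP at Km.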

[9] = biological target: T2, Casein kinase I isoform delta (Homo sapiens, UniProt P48730); experiment: Inhibition of human CK1 delta transfected in african green monkey cos7 cells after overnight incubation by whole cell assay; format: cell-based, COS-7
T2 sequence (P48730 whole entry, canonical isoform): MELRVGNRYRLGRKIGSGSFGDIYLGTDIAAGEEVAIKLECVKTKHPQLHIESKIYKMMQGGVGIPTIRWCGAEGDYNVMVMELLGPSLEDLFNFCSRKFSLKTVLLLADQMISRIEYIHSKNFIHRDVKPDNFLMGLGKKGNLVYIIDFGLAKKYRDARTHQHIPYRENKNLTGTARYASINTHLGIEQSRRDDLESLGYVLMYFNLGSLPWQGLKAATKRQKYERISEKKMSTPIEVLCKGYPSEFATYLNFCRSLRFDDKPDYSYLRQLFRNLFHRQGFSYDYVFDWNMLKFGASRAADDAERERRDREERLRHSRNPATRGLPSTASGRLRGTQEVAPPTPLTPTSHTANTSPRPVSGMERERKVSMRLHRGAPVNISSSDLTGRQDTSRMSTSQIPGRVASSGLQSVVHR
Method in brief: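 COS-7 cells in DMEM with 10% FBS were co-transfected by lipofection with mPER3-GFP and human CK1δ plasmids (1:11), then plated. Compounds, diluted in Opti-MEM, were tested at 11 concentrations overnight at 37 °C. Cells were fixed in 4% paraformaldehyde and Hoechst-stained, and nuclear translocation of mPER3-GFP was imaged on ArrayScan.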

[10] = biological target: Casein kinase I isoform epsilon (Homo sapiens, UniProt P49674); experiment: Inhibition of CK1 epsilon (unknown origin) using PLSRTLpSVASLPGL as substrate after 85 mins by microplate reader analysis
Chain of Casein kinase I isoform epsilon (P49674 whole entry, canonical isoform): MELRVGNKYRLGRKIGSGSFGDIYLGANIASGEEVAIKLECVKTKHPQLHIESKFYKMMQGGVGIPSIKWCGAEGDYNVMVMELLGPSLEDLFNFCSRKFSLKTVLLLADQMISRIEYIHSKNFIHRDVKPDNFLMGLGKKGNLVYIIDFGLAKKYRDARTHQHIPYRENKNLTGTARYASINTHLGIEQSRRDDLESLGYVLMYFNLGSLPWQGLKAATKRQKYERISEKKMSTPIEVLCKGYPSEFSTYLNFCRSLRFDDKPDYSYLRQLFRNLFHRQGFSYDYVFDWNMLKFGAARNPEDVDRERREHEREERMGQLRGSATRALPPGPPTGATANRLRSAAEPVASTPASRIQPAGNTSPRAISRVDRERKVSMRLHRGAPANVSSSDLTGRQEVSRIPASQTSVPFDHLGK

[11] = biological target: T2, Casein kinase I isoform delta; experiment: Inhibition of CK1 delta (unknown origin) using PLSRTLpSVASLPGL as substrate after 60 mins by microplate reader analysis
[12] = biological target: Tyrosine-protein kinase Lck (Homo sapiens) (UniProt P06239); experiment: Inhibition of LCK (unknown origin) at 1 uM
Chain of Tyrosine-protein kinase Lck (Homo sapiens) (P06239 2-509 limits assumed): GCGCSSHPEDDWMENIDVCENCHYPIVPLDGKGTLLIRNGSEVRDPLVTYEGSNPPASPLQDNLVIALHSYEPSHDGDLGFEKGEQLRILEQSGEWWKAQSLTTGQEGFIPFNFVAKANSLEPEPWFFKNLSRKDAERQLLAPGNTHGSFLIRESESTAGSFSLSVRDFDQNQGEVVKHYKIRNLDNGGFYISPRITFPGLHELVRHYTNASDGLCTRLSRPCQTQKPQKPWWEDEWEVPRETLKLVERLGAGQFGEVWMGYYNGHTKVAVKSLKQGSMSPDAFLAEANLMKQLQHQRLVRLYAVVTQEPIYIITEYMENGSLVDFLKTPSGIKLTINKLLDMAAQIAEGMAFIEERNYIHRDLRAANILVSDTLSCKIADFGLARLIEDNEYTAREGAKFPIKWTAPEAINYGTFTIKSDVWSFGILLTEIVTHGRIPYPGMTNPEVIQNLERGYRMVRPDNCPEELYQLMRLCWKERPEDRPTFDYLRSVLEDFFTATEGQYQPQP

[13] = biological target: Casein kinase I isoform alpha (Homo sapiens) (UniProt P48729); experiment: Inhibition of CK1 alpha (unknown origin) at 1 uM
Homo sapiens = species on record: Homo sapiens; experiment: Inhibition of PKA alpha (unknown origin) at 1 uM
Plasma [14] = experiment: fCmax in C57Bl/6J mouse plasma at 32 mg/kg, sc by LC/MS analysis; format: ADME, organism-based; design: dose 32 mg/kg, route subcutaneous; details: in vivo
Method in brief: (§1)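 Male C57BL/6J mice got a single subcutaneous dose. Plasma and whole brain were taken at 0.5–24 h (n = 4 per time). Brain was homogenized in 60% isopropanol and samples quantified by LC-MS after protein precipitation. Free fraction came from 6 h equilibrium dialysis at 37 °C of plasma or brain homogenate spiked with 1 μM compound.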

Brain [15] = experiment: fCmax in C57Bl/6J mouse brain at 32 mg/kg, sc by LC/MS analysis; format: ADME, organism-based; design: dose 32 mg/kg, route subcutaneous; details: in vivo; method in brief: as §1
[16] = biological target: T3, Voltage-gated inwardly rectifying potassium channel KCNH2 (Homo sapiens, UniProt Q12809); experiment: Displacement of [3H]dofetilide from human ERG channel
T3 sequence (Q12809 whole entry): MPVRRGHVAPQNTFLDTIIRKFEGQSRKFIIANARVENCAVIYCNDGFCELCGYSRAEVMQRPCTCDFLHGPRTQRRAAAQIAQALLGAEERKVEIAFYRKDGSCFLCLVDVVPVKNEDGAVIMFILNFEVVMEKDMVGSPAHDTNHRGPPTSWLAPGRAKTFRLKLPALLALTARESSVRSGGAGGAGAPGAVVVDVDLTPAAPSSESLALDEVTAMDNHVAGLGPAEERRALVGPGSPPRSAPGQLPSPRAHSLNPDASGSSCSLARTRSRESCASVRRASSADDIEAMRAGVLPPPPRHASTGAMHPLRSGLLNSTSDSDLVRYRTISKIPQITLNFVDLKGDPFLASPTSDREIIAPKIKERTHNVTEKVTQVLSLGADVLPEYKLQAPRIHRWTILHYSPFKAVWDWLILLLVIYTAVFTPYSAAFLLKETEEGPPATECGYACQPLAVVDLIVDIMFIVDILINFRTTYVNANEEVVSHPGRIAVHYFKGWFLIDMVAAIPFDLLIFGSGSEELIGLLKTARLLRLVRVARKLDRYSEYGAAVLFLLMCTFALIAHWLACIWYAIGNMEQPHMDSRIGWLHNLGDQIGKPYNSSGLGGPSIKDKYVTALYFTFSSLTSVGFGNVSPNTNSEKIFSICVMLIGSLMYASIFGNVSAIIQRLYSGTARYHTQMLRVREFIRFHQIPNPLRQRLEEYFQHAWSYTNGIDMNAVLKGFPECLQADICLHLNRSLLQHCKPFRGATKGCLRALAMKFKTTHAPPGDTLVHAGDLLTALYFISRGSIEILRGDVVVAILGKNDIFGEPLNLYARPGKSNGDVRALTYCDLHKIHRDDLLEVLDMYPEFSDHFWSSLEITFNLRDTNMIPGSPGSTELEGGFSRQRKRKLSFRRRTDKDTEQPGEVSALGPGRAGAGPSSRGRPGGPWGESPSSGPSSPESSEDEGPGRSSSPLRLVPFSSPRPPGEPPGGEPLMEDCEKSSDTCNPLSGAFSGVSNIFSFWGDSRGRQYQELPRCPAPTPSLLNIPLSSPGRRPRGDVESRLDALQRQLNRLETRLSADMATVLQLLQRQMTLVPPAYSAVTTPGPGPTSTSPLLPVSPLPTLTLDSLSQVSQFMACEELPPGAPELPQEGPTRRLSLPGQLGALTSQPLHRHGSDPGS

Plasma [17] = experiment: fCmax in C57Bl/6J mouse plasma at 56 mg/kg, sc by LC/MS analysis; format: ADME, organism-based; design: dose 56 mg/kg, route subcutaneous; details: in vivo; method in brief: as §1
Brain [18] = experiment: fCmax in C57Bl/6J mouse brain at 56 mg/kg, sc by LC/MS analysis; format: ADME, organism-based; design: dose 56 mg/kg, route subcutaneous; details: in vivo; method in brief: as §1
[19] = biological target: T3, Voltage-gated inwardly rectifying potassium channel KCNH2; experiment: Inhibition of human ERG channel by electrophysiological method
hERG (KCNH2) [20] = biological target: hERG (KCNH2) (Homo sapiens, UniProt Q12809); experiment: Displacement of [3H]dofetilide from human ERG channel at 10 uM; details: probe [3H]dofetilide
hERG (KCNH2) [21] = experiment: Therapeutic index, ratio of EC50 for human ERG channel to fCmax in mouse plasma; format: cell-free; details: read-out: TI
[22] = Ratio of fCmax in brain to plasma of C57Bl/6J mouse; format: ADME, cell-free
Method in brief: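 Male C57BL/6J mice given a single subcutaneous dose (56 mg/kg unless noted). Plasma and whole brain were taken under isoflurane at 0.5, 1, 2, 4, 8 and 24 h (n = 4 per time point). Brain was homogenised in 4 volumes of 60% isopropanol, and samples were quantified by LC-MS after protein precipitation. Free fractions came from equilibrium dialysis of 1 μM-spiked plasma or brain homogenate (6 h, 37 °C, n = 6).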

Mus musculus = experiment: In vivo inhibition of CK1 delta in C57Bl/6J mouse circardian rhythm model assessed as delay in phase shift at 56 mg/kg, sc after 3 days; format: functional; details: route subcutaneous
Method in brief: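 Mice received 56 mg/kg subcutaneously for 3 days. Phase shift was taken as the start of the active period after dosing minus before dosing.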

Row | SMILES | inhibition [4] [%] | inhibition [6] [%] | inhibition (MAP kinase p38 [7]) [%] | IC50 (MAP kinase p38 [8]) [nM] | IC50 [9] [nM] | IC50 [10] [nM] | IC50 [11] [nM] | fCmax (Plasma [17]) [µM] | fCmax (Brain [18]) [µM] | IC50 [16] [nM] | IC50 [19] [nM] | also measured
1 | Cn1cc(-c2ccncc2)c(-c2ccc(F)cc2)n1 | 80 | 66 | 85 | 126 | 545 | 305 | 48.1 |  |  |  |  | inhibition [1]: 52%; inhibition (JNK2/JNK3 (Homo sapiens)): 48%; inhibition [2]: 55%; inhibition [3]: 70.5%; inhibition [5]: 61%
2 | Nc1nccc(-c2c(-c3ccc(F)cc3)ncn2C2CCCCC2)n1 | > 50 | > 50 | > 50 | 39.2 |  |  |  |  |  |  |  | inhibition [12]: > 50%; inhibition [13]: > 50%; inhibition (Homo sapiens): > 50%; fCmax (Plasma [14]): 0.752 µM; fCmax (Brain [15]): 0.241 µM
3 | Cn1cc(-c2ccnc(C3COCCN3)c2)c(-c2ccc(F)cc2)n1 (single isomer, unassigned; (-)) |  |  |  | > 1000 | 90 | 28.2 | 5.3 | 1.95 | 3.7 | 25900 | 4430 | 
4 | Cn1cc(-c2ccnc(CO)c2)c(-c2ccc(F)cc2)n1 |  |  | 42 |  | 237 | 81.6 | 14.2 |  |  |  |  | inhibition at 10 µM (hERG (KCNH2) [20]): 6%

The remaining molecules from weak to strong by IC50 [9], led by results:

Row | inhibition [4] [%] | inhibition [6] [%] | inhibition (MAP kinase p38 [7]) [%] | IC50 (MAP kinase p38 [8]) [nM] | IC50 [9] [nM] | IC50 [10] [nM] | IC50 [11] [nM] | fCmax (Plasma [17]) [µM] | fCmax (Brain [18]) [µM] | SMILES | IC50 [16] [nM] | IC50 [19] [nM] | also measured
5 |  |  |  | 3040 | 63.8 | 67.2 | 12.9 | 9.66 | 7.53 | CNCc1cc(-c2cn(C)nc2-c2ccc(F)cc2)ccn1 |  |  | 
6 |  |  |  | 654 | 39 | 27 |  | 8.82 | 2.97 | Cn1cc(-c2ccnc3c2OCCNC3)c(-c2ccc(F)cc2)n1 | > 79600 | 25700 | selectivity ratio (hERG (KCNH2) [21]): 3; Kp uu [22]: 0.33; Time (Mus musculus): 175 min
